Laboratory results published in ChEMBL document CHEMBL3351393, “iNOS inhibitory activity of sesquiterpenoids and a monoterpenoid from the rhizomes of Curcuma wenyujin” (J Nat Prod, 2014).

Columns and labels:
RAW264.7 [1] = experiment: Cytotoxicity against mouse RAW264.7 cells by MTT assay; assay type: cell-based
RAW264.7 [2] = experiment: Inhibition of LPS-induced NO production in mouse RAW264.7 cells by Griess assay; assay type: functional, cell-based
Procedure, shortened: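 RAW 264.7 mouse macrophages were seeded at 1 × 10^5 cells/well and left to adhere 2 h at 37 °C in 5% CO2. Nitrite accumulated in the supernatant was measured with Griess reagent, and IC50 values were derived. Hydrocortisone served as positive control.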

SMILES | IC50 (RAW264.7 [2]) [µM] | Activity (RAW264.7 [1])
CC1=C2C[C@H]3[C@@](C)(O)CC[C@@]34O[C@@]2(C[C@@]4(C)O)OC1=O | 8.5 | Non-toxic
C=C(C)[C@@H]1CC[C@](C)(O)[C@H]1CC(C(=O)O)=C(C)C | 68.4 | Non-toxic
C=C(C)[C@H]1CC[C@](C)(O)[C@H]1CC(C(=O)O)=C(C)C | 66.5 | Non-toxic
CC(=O)C(C[C@@H]1[C@H](C(C)=O)CC[C@]1(C)O)=C(C)C | 78.7 | Non-toxic
CC(C)=C1C[C@@]23O[C@]1(O)C[C@@](C)(O)[C@H]2CC[C@H]3C | 87.6 | Non-toxic
C/C1=C\[C@H](O)C[C@]2(C)O[C@H]2C(=O)c2c(C)coc2C1 | 78.2 | Non-toxic

Continued, in another order:

IC50 (RAW264.7 [2]) [µM] | SMILES | Activity (RAW264.7 [1])
89.2 | CC(C)=C1C[C@]2(O)[C@@H](C)CC[C@@H]2[C@@](C)(O)CC1=O | Non-toxic
92.4 | CC(C)=C1C[C@]2(O)[C@@H](CC[C@@H]2C)[C@@](C)(O)CC1=O | Non-toxic
47.7 | Cc1coc2c1C(=O)[C@]1(O)[C@@H](C)CC[C@H]1C(CO)=C2 | Non-toxic
7.6 | CC1=C2C[C@H]3[C@@](C)(O)CC[C@@]34O[C@@]2(C[C@]4(C)O)OC1=O | Non-toxic
79.8 | CC1=CC(=O)[C@@H]2C[C@@H]3[C@@](C)(O)CC[C@]13OC2(C)C | Non-toxic
48.6 | CC(C)=C1C[C@@H]2O[C@H](CC[C@]2(C)O)/C(C)=C/C1=O | Non-toxic
77.9 | CC1=CC(=O)C[C@@H]2[C@H]1CC[C@@]2(C)O | Non-toxic
51.4 | C[C@]12CCC(=O)C=C1CC[C@@H]1[C@@H]2[C@@H](O)C[C@@]2(C)[C@H]1CC[C@]2(O)C(=O)CO [HYDROCORTISONE] | 
